5HT1E ag: activates the human 5-HT1E serotonin receptor. P28566. CHO 5-HT1E Ga15 NFAT-bla reporter, FRET; 0% DMSO wells, 100% control agonist wells. activation, % at 6 µM. hit rate 0.69% among 65,000;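 active = activation above a set limit, the screen-wide mean activation plus 3 SD, cut at about 8.5% in these data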;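 note: 100% = positive control agonist at 1 µM giving full maximal response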
HEK293 NFkB inh: inhibitors of the PMA/ionomycin-induced NF-kB reporter in HEK293 cells. HEK-293 NF-kB luciferase reporter, luminescence. inhibition, % at 3 µM. hit rate 0.21% among 62,000;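 active = inhibition above the mean of all tested compounds plus 3 SD, cut at about 40% in these data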;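 note: 0% = stimulated DMSO wells and 100% = 10 µM reference inhibitor 5653914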
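System: NF-kB luciferase reporter HEK-293 cells | Replication: Single test | Control set: DMSO vs reference inhibitor | Evaluation: % inhibition | Schedule: 1 h pretreatment, 16 h stimulation, 37 °C | Probe or stimulus: PMA with ionomycin | Compound dosing: One dose, 3 µM | Detection: Luciferase luminescence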
5HT1E antag: antagonists of human 5-HT1E serotonin receptor; CHO 5-HT1E Ga15 NFAT-bla reporter, FRET, antagonist; inhibition, % at 6 µM; hit rate 0.99% among 65,000; AID 571;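 active = inhibition above a set limit, the mean inhibition across every tested compound plus 3 SD, cut at about 29% in these data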;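 note: signal is the 460 over 535 nm emission ratio of beta-lactamase substrate; 0% = agonist plus DMSO wells and 100% = wells without agonist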
Jurkat viability: cytotoxic compounds reducing Jurkat cell viability | Jurkat E6.1 viability, ATP luminescence, 48 h | inhibition, % at 4 µM | hit rate 1.2% among 56,000 | AID 463;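 active = inhibition above the mean inhibition of all tested compounds plus 3 SD, cut at about 28% in these data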
5-HT1A blocker: blocks the human serotonin 5-HT1a receptor. AID 612. P08908. hit rate 0.68% among 62,000. CHO 5-HT1a Ga15 NFAT-bla reporter, antagonist mode. inhibition, % at 10 µM;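 active = inhibition above the mean of all tested compounds plus 3 SD, cut at about 43% in these data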;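 note: receptor stimulated by 5-CT agonist at 100 nM near EC80; beta-lactamase reporter measured by ratiometric fluorescence of a cleavable substrate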
Target sequence (P08908 whole entry, looked up): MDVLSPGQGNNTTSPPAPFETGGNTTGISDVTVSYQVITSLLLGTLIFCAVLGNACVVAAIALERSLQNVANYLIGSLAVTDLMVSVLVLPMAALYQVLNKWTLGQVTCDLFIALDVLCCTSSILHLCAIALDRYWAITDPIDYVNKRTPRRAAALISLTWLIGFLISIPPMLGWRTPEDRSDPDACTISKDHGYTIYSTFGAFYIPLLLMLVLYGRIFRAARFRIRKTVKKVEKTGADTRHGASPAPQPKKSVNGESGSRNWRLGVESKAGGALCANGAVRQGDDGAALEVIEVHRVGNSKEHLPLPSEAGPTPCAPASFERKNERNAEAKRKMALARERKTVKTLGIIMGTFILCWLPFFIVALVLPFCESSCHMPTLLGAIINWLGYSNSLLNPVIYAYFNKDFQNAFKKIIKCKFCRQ
5HT1a ag: activates the human 5-HT1a serotonin receptor; P08908; CHO 5-HT1a Ga15 NFAT-bla reporter, FRET ratio; 0% basal, 100% maximal reference agonist; activation, % at 10 µM; hit rate 0.56% among 65,000; AID 567;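 active = activation above the screen-wide mean activation plus 3 SD, cut at about 19% in these data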;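 note: 0% = DMSO wells and 100% = 5-CT at EC100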
Starred values were filed as active, the others as inactive; · = not tested or not shown. The list is not random: actives were taken first. Their share in the collection is about 3.3%.

SMILES	5HT1E ag	HEK293 NFkB inh	5HT1E antag	Jurkat viability	5-HT1A blocker	5HT1a ag
Cc1cc(C)c(NC(=O)CN2CCN3CCCC3C2)c(C)c1 (configuration not stated)	0	4	-2	-1	10	-4
CCCCOC(=O)C1=C(C)Nc2ncnn2C1c1cc(OC)c(OC)cc1OC (configuration not stated)	0	9	9	1	4	-2
O=C(CCC1CCCC1)Nc1ccc(Br)cn1	0	-13	-6	-4	-4	1
CCOC(=O)C1CCN(C(=O)c2cc3c(-c4ccc(OC)c(OC)c4)nn(C)c3s2)CC1	0	-3	36*	5	4	-1
[O-][n+]1onc2c1CCc1c-2nn(-c2ccccc2Cl)[n+]1[O-]	0	12	34*	10	60*	-5
COc1cccc(-c2nc(CS(=O)CC(=O)NCc3ccccc3Cl)c(C)o2)c1 (configuration not stated)	0	12	2	3	10	-3
CC(=O)N1CCc2ccc(C(=O)CN3CCN(c4cccc(C)c4C)CC3)cc21	46*	12	0	-6	-1	10
CN1c2ccccc2C(C)(C)C12C=Cc1cc(O)ccc1O2 (configuration not stated)	0	18	6	54*	9	-1
CCOC(=O)N1CCN(C(=O)c2ccc(Cn3c(=S)[nH]c4cc5c(cc4c3=O)OCO5)cc2)CC1	-1	15	29*	·	-4	6
CCn1cc(C(=O)NCC(=O)OC)c2cc(OC)c(OC)cc2c1=O	0	1	4	·	2	1
CCCCCCn1c(NCC)nc2c1c(=O)n(C)c(=O)n2C	1	23	1	78*	-7	2
COc1cccc2sc(Nc3nnc(-c4ccccc4Cl)o3)nc12	2	13	25	67*	64*	-4
CCOC(=O)C1CCCN(C(=O)c2cc3nc(-c4cccc(OC)c4)cc(C(F)(F)F)n3n2)C1 (configuration not stated)	0	5	35*	-8	5	4
Cc1ccc(/C=C/C2=Cc3c(sc(NC(=O)CSc4n[nH]c(N)n4)c3C#N)C(C)(C)C2)o1	-1	5	-6	-3	-13	-3
COC(=O)c1cnn2c(C)c(Cc3cccc(F)c3)c(C)nc12	1	14	30*	6	-8	3
CCOC(=O)C1=C(C)N2C(=C(C#N)[C@@H]1c1ccc(C(=O)OC)cc1)SC[C@@]2(O)C(C)(C)C	-1	18	0	-5	-7	0
COc1cccc2c1C(=O)c1c(O)c3c(c(O)c1C2=O)C[C@@](O)(C(C)=O)C[C@@H]3O[C@H]1C[C@H](N)[C@H](O)[C@H](C)O1	-1	·	57*	·	·	0
COc1ccccc1-c1nnc2sc(-c3cnccn3)nn12	0	21	-9	-2	1	-2
O=C(NCCCN1CCCC1=O)c1cccc(C(F)(F)F)c1	1	5	-9	0	0	2
O=S(=O)(Nc1cccc2cccnc12)c1ccc(S(=O)(=O)N2CCCC2)cc1	-1	11	32*	11	30	-1
CCOc1ccc(C2=Nn3c(nnc3-c3ccc(OC)cc3)SC2)cc1	2	23	39*	62*	15	0
COC(=O)c1ccc(NC(=O)CCN2CCN(c3ccccc3)CC2)cc1	0	4	4	2	44*	2
COc1ccc(C(=O)COC(=O)CN2CC(=O)Oc3ccccc32)cc1Br	1	-5	-10	-1	2	-2
FC(F)C(F)(F)C(F)(F)C(F)(F)c1cc(-c2ccccc2)n[nH]1	1	18	3	-4	7	-3
CSc1nc2ccccc2n1CC(=O)Nc1ccc(C)c(C)c1	15*	20	1	·	11	-1
CCOC(=O)c1c(-c2ccc(C)o2)csc1NC(=O)CSc1nnnn1-c1ccccc1	1	14	-14	-1	18	0
Cc1cc(C(=O)Nc2ccccc2C(F)(F)F)no1	-1	3	-2	-3	-14	-1

Screens: PubChem BioAssay, The Scripps Research Institute Molecular Screening Center
